Reference: ChEMBL document CHEMBL5137016, “Turning Nonselective Inhibitors of Type I Protein Arginine Methyltransferases into Potent and Selective Inhibitors of Protein Arginine Methyltransferase 4 through a Deconstruction-Reconstruction and Fragment-Growing Approach” (J Med Chem, 2022)
The source made the active and inactive calls. The rule behind the calls is not given here.

What was measured:
[1] = target: T1, Histone-arginine methyltransferase CARM1 (Homo sapiens) (UniProt Q86X55); experiment: Binding affinity to full length recombinant PRMT4 (unknown origin) assessed as binding constant (Kon) by surface plasmon resonance analysis
T1 sequence (whole entry): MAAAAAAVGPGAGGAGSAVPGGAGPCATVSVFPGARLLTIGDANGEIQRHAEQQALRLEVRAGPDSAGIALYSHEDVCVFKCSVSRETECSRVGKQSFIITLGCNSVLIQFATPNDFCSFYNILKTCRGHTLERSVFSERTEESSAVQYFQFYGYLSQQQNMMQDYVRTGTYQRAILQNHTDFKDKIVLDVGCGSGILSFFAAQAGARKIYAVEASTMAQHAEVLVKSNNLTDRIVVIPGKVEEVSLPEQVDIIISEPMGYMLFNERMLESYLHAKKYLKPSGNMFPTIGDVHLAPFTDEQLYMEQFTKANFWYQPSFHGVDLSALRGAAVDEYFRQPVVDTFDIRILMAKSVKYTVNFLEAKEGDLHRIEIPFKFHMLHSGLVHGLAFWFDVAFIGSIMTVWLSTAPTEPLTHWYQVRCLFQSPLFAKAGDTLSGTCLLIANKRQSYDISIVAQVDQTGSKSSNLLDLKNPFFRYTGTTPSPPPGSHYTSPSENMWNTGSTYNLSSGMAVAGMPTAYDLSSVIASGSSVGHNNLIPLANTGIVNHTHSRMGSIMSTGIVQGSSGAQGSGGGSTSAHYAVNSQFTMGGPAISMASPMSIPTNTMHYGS
Procedure, shortened: (§1)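 Full-length recombinant PRMT4 was amine-coupled to a CM5 chip at 50 μg/mL in 10 mM acetate pH 4.5, to 4.6 kRU, with an empty reference cell. The running buffer was PBS pH 7.4 with 0.05% Tween-20 and 2% DMSO. Compounds ran as 12 serial dilutions from 640 to 10 nM at 25 °C and 30 μL/min, with 90 s association and 90 s dissociation. Data were solvent-corrected and double-referenced, and KD was taken as koff/kon.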

[2] = target: T1, Histone-arginine methyltransferase CARM1 (Homo sapiens); experiment: Binding affinity to full length recombinant PRMT4 (unknown origin) assessed as in vitro residence time by surface plasmon resonance analysis; procedure, shortened: as §1
[3] = target: T1, Histone-arginine methyltransferase CARM1 (Homo sapiens); experiment: Binding affinity to full length recombinant PRMT4 (unknown origin) assessed as binding constant (Koff) by surface plasmon resonance analysis; procedure, shortened: as §1
[4] = target: T2, Histone-arginine methyltransferase CARM1 (Homo sapiens, UniProt Q86X55); experiment: Inhibition of PRMT4 (unknown origin)
T2 sequence (Q86X55 whole entry): T1 sequence (whole entry)

[5] = organism: Homo sapiens; experiment: Selectivity index, ratio of IC50 for inhibition of human full length recombinant GST-tagged PRMT6 (2 to 375 residues) using GST-GAR as substrate to IC50 for inhibition of human full length recombinant GST-tagged PRMT4 (2 to 608 residues) using histone H3 as substrate
Procedure, shortened: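 Radioisotope filter-binding assay: PRMT6 used 5 μM GST-GAR and PRMT4 used 5 μM histone H3, in pH 8.5 Tris buffer with 1% DMSO. Compound was preincubated 20 min at room temperature, then 1 μM 3H-SAM was added for 60 min at 30 °C, with scintillation read-out. […] Index = IC50(PRMT6)/IC50(PRMT4), rounded to integer.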

[6] = tested on: HEK-293T; experiment: Cytotoxicity against human HEK293T cells assessed as cell viability at 10 to 100 uM incubated for 24 to 72 hrs by MTT assay; type: toxicity, cell-based; conditions: dose lower 10 µM, time lower 24 hrs, dose upper 100 µM, time upper 72 hrs
Procedure, shortened: (§2)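 HEK293T cells grown in DMEM with 10% FBS, penicillin/streptomycin and 2 mM glutamine at 37 °C, 5% CO2; seeded at 5 × 10^4 cells/mL, exposed 24 or 72 h to 10, 50 or 100 μM in 0.2% DMSO; MTT formazan dissolved in DMSO, read at 550 nm minus 620 nm; quadruplicate; percent of 0.2% DMSO control.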

[7] = Apparent permeability of the compound in phosphate buffer at pH 7.4 measured after 24 hrs by PAMPA assay; type: ADME; conditions: pH 7.4, 24 h
[8] = Cytotoxicity against human HEK293T cells assessed as cell viability at 10 to 100 uM measured after 72 hrs by MTT assay; type: toxicity, cell-based, HEK-293T; conditions: dose 10-100 µM, read-out: Activity; procedure, shortened: as §2
[9] = tested on: MCF7; experiment: Antiproliferative activity against human MCF7 cells assessed as reduction in cell viability at 50 uM incubated up to 8 days by cell titer-glo assay; type: functional, cell-based; conditions: time <= 8.0 day
Procedure, shortened: (§3)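 MCF7 seeded at 1000 cells/well in 96-well plates; proliferation read at days 0, 2, 4, 6 and 8 with medium changed at day 4; viability measured by CellTiter-Glo luminescence.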

[10] = tested on: MCF7; experiment: Antiproliferative activity against human MCF7 cells assessed as reduction in cell viability at 10 uM incubated up to 8 days by cell titer-glo assay; type: functional, cell-based; conditions: time <= 8.0 day; procedure, shortened: as §3
[11] = Toxicity in human HEK293T cells assessed as cell death at >10 uM measured after 24 hrs; conditions: hek-293t

Compound	K [1]	permeability [7]	Activity [6]	viability at 72 h, up to 100 µM [8]	other results
C[S+](CCC(N)C(=O)O)C[C@H]1O[C@@H](n2cnc3c(N)ncnc32)[C@H](O)[C@@H]1O (single isomer, unassigned)	2.9 10^5/Ms				TIME [2]: 0.0926 h; K [3]: 0.003 s⁻¹
COc1ccc(CCNC(=O)[C@@H](N)CC[C@H](CNCc2ccccc2)C[C@H]2O[C@@H](n3cnc4c(N)ncnc43)[C@H](O)[C@@H]2O)cc1					IC50 [4]: 1900 nM
COC(=O)c1cc(O)c2cc(NC(=O)NCCCCNC(=N)NC/C=C/[C@H]3O[C@@H](n4cnc5c(N)ncnc54)[C@H](O)[C@@H]3O)ccc2c1		Impermeable	Non-Toxic	80%	Activity [9]: Active
CNCCN1CCC(c2cc(CN(C)C(=O)c3cccc(Oc4ccccc4)c3)ccn2)CC1					Activity [10]: Active; Activity [11]: Toxic

The next lines start with results.

K [1]	permeability [7]	Compound	Activity [6]	viability at 72 h, up to 100 µM [8]	other results
2.58 10^4/Ms		COC(=O)c1cc(O)c2cc(NC(=O)NCCCCCCCNC(=N)NC[C@H]3O[C@@H](n4cnc5c(N)ncnc54)[C@H](O)[C@@H]3O)ccc2c1			
3.49 10^4/Ms		COC(=O)c1cc(O)c2cc(NC(=O)NCCCCCNC(=N)NC[C@H]3O[C@@H](n4cnc5c(N)ncnc54)[C@H](O)[C@@H]3O)ccc2c1			Selectivity Index [5]: > 238
0.25 10^6/Ms	Impermeable	COC(=O)c1cc(O)c2cc(NC(=O)NCCCCNC(=N)NCCC[C@H]3O[C@@H](n4cnc5c(N)ncnc54)[C@H](O)[C@@H]3O)ccc2c1	Non-Toxic	80%	
2.7 10^6/Ms	Impermeable	COC(=O)c1cc(O)c2cc(NC(=O)NCCCCNC(=N)NCC[C@H]3O[C@@H](n4cnc5c(N)ncnc54)[C@H](O)[C@@H]3O)ccc2c1	Non-Toxic	80%	
